The values that follow come from ChEMBL document CHEMBL2375221, “Preparation and antimalarial activity of semisynthetic lycorenine derivatives” (Eur J Med Chem, 2013).

Where only a bound is given, the exact number is not on record here.

The test system of the test is Plasmodium falciparum. Put plainly: Antimalarial activity against chloroquine-sensitive Plasmodium falciparum F-32 Tanzania infected in blood assessed as decrease in parasitaemia after 48 hrs. It is filed as functional, organism-based. The method in brief: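 P. falciparum F-32 Tanzania (chloroquine-sensitive) grown in glucose-enriched RPMI 1640 with 10% human serum at 37 °C. After 24 h at 37 °C, the medium was replaced with fresh medium containing compound in DMSO at three concentrations (0.1, 1, 10). Incubation continued 48 h. On day three, a blood smear from each well was used to score parasitaemia versus control. IC50 was read graphically against concentration.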
For the compound `CN1CCC2=C[C@H](O)[C@H]3OC(=O)c4cc5c(cc4[C@@]3(O)[C@@H]21)OCO5`, the 50% inhibitory concentration (IC50) (in general, the midpoint of a concentration-inhibition curve) amounted to 60.4 µM. As for `CN1CCC2=C[C@H](O)[C@H]3NC(=O)c4cc5c(cc4[C@H]3[C@@H]21)OCO5`, the half-inhibitory concentration (IC50) amounted to 18.8 µM. With `CC(=O)O[C@H]1C=C2CCN(C)[C@H]2[C@@H]2c3cc4c(cc3C(=O)O[C@@H]21)OCO4` the figure was 58.8 µM; with `CN1CCC2=C[C@H](OC(=O)c3cccnc3)[C@H]3OC(=O)c4cc5c(cc4[C@H]3[C@@H]21)OCO5`, 49.8 µM. For `CN1CCC2=C[C@H](OC(=O)c3ccc(Br)cc3)[C@H]3OC(=O)c4cc5c(cc4[C@H]3[C@@H]21)OCO5` the value was 42.2 µM; for `CC(C)C(=O)O[C@H]1C=C2CCN(C)[C@H]2[C@@H]2c3cc4c(cc3C(=O)O[C@@H]21)OCO4`, 57.1 µM; for `COC(=O)c1cc(C(=O)OC)cc(C(=O)O[C@H]2C=C3CCN(C)[C@H]3[C@@H]3c4cc5c(cc4C(=O)O[C@@H]32)OCO5)c1`, 7.4 µM. With `C=CCCC(=O)O[C@H]1C=C2CCN(C)[C@H]2[C@@H]2c3cc4c(cc3C(=O)O[C@@H]21)OCO4` the figure was 55.4 µM; with `CN1CC=C2C=C[C@H]3OC(=O)c4cc5c(cc4[C@H]3[C@@H]21)OCO5`, 94.1 µM; with `CN1CC[C@]2(Cl)C=C[C@H]3OC(=O)c4cc5c(cc4[C@H]3[C@H]12)OCO5`, 84 µM. In the case of `CCOC(=O)O[C@H]1C=C2CCN(C)[C@H]2[C@@H]2c3cc4c(cc3C(=O)O[C@@H]21)OCO4`, the 50% inhibitory concentration (IC50) turned out to be 61.8 µM. With `C=Cc1ccc(C(=O)O[C@H]2C=C3CCN(C)[C@H]3[C@@H]3c4cc5c(cc4C(=O)O[C@@H]32)OCO5)cc1` the figure was 49.4 µM; with `CN1CCC2=C[C@H](O)[C@H]3OC(=O)c4cc(O)c(O)cc4[C@H]3[C@@H]21`, 9.9 µM. As to `COc1cc2c(cc1OC)[C@@H]1[C@H](OC2=O)[C@@H](O)C=C2CCN(C)[C@H]21`, the IC50 is 84.5 µM. With `C[N+]1([O-])CCC2=C[C@H](O)[C@H]3OC(=O)c4cc5c(cc4[C@H]3[C@@H]21)OCO5` (stereo partly drawn) the figure was 87.6 µM; with `C[N+]1=CCC2=C[C@H](O)[C@H]3OC(=O)c4cc5c(cc4[C@H]3[C@@H]21)OCO5`, greater than 100 µM. Turning to `COC(=O)c1cc2c(cc1-c1cc(OC(C)=O)cc3c1N(C)CC3)OCO2`, the half-inhibitory concentration (IC50) was 70.4 µM. With `CN1CC[C@@H]2C[C@H](O)[C@H]3OC(=O)c4cc5c(cc4[C@H]3[C@@H]21)OCO5`, the half-inhibitory concentration (IC50) was 78.8 µM. With `CN1CC[C@]2(Br)C[C@H](O)[C@H]3OC(=O)c4cc5c(cc4[C@H]3[C@H]12)OCO5` the figure was 58.7 µM. For `CN1CC[C@]2(O)[C@H](Br)[C@H](O)[C@H]3OC(=O)c4cc5c(cc4[C@H]3[C@H]12)OCO5` the value was 58.3 µM.

In the case of `CN1CC[C@@]2(O)[C@@H]1[C@@H]1c3cc4c(cc3C(=O)O[C@@H]1[C@@H](O)[C@@H]2O)OCO4`, the IC50 amounted to 68.7 µM. With `C=Cc1cccc(-c2cc3c(cc2C(=O)O)OCO3)c1N(C)C` the figure was 67.5 µM. With `C=Cc1cccc(-c2cc3c(cc2C(=O)O)OCO3)c1N(C)CC` the figure was 86.1 µM; with `C=Cc1cccc(-c2cc3c(cc2C(=O)O)OCO3)c1N(C)CCCC`, greater than 100 µM.

On to `C=Cc1cccc(-c2cc3c(cc2C(=O)O)OCO3)c1N(C)CCCCCCCCCCC`, for which the IC50 was greater than 100 µM. For `C=Cc1cccc(-c2cc3c(cc2C(=O)OC)OCO3)c1N(C)C` the value was 67.6 µM; for `C=Cc1cccc(-c2cc3c(cc2C(=O)OC)OCO3)c1N(C)CCCC`, 76.2 µM; for `CN1CCC2=C[C@H](OC(=O)c3cccc(C(=O)O[C@H]4C=C5CCN(C)[C@H]5[C@@H]5c6cc7c(cc6C(=O)O[C@@H]54)OCO7)c3)[C@H]3OC(=O)c4cc5c(cc4[C@H]3[C@@H]21)OCO5`, 1.3 µM. `CN1CCC2=C[C@H](OC(=O)c3cccc(C(=O)O[C@H]4C=C5CCN(C)[C@H]5[C@@H]5c6cc7c(cc6C(=O)O[C@@H]54)OCO7)n3)[C@H]3OC(=O)c4cc5c(cc4[C@H]3[C@@H]21)OCO5`: the half-maximal inhibitory concentration (IC50) was determined as 3.9 µM. For `CN1CCC2=C[C@H](OC(=O)c3ccc(C(=O)O[C@H]4C=C5CCN(C)[C@H]5[C@@H]5c6cc7c(cc6C(=O)O[C@@H]54)OCO7)cc3)[C@H]3OC(=O)c4cc5c(cc4[C@H]3[C@@H]21)OCO5` the value was 1.3 µM; for `CN1CCC2=C[C@H](OC(=O)CCCCC(=O)O[C@H]3C=C4CCN(C)[C@H]4[C@@H]4c5cc6c(cc5C(=O)O[C@@H]43)OCO6)[C@H]3OC(=O)c4cc5c(cc4[C@H]3[C@@H]21)OCO5`, 4 µM; for `CN1CCC2=C[C@H](O)[C@H]3OC(=O)c4cc5c(cc4[C@H]3[C@@H]21)OCO5`, 12.7 µM. In the case of `CN1CCC2=CC(=O)[C@H]3OC(=O)c4cc5c(cc4[C@H]3[C@@H]21)OCO5` [2-OXOHIPPEASTRINE], the IC50 came out at 79.8 µM.
